Assays:
92.1 cells = assay: Transwell migration assay, 92.1; type: cell-based; settings: 3, 10, and 20 μmol/L; 48 h
[1] = Human liver microsome stability assay; type: in vitro ADME; settings: liver microsomes, pH 7.4
Method in brief: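 Test compound (1 μmol/L) was preincubated for 5 min at 37 °C with human liver microsomes (0.5 mg/mL) in 100 mmol/L potassium phosphate, pH 7.4, with 5 mmol/L MgCl2. Reactions were started with 1 mmol/L NADPH. Aliquots were quenched with acetonitrile containing internal standard at 0, 5, 15, 30 and 45 min, centrifuged and analysed by LC–MS/MS for half-life and intrinsic clearance.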

Gαq/11 = Gαq/11 (Homo sapiens, UniProt P50148); assay: Agonist; type: cell-based; settings: HEK293-AT1R cells; different concentrations
Sequence of Gαq/11 (P50148 whole entry): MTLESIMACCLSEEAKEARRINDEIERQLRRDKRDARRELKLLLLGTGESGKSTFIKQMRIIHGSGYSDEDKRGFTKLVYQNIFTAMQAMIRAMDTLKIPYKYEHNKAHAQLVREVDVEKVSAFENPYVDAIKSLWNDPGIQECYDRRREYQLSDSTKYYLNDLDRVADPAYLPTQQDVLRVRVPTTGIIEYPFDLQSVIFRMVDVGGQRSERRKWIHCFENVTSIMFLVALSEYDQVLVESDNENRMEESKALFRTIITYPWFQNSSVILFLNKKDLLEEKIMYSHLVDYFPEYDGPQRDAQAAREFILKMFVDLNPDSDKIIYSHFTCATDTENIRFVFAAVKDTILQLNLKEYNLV
Sequence of Gαq/11 (P62873 2-340 partner limits assumed): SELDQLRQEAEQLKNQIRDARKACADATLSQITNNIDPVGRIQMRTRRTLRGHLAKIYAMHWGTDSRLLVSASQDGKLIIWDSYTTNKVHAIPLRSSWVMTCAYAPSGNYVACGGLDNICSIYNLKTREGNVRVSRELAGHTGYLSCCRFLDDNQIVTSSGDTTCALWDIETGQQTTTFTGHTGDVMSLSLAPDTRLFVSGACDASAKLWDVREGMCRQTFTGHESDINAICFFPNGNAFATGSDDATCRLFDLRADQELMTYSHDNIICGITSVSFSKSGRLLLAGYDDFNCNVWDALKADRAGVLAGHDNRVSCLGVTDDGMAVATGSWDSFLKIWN
Sequence of Gαq/11 (P59768 2-68 partner limits assumed): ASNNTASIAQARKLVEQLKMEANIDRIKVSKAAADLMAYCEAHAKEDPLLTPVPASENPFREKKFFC
Method in brief: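 HEK293 cells transiently co-transfected with AT1R, Gαq-RLuc8, unlabeled Gβ1 and Gγ2-Venus, replated 24 h after transfection and cultured overnight. Cells were pretreated 1 h with test compound at several concentrations, then AngII was added, followed by coelenterazine as luciferase substrate. BRET between Gα and Gβγ was read on a plate reader. Runs were in triplicate, mean ± SEM (n = 3).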

MP41 cells [2] = assay: Apoptosis assay by flow cytometry; type: cell-based; settings: 48 h
Method in brief: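 MP41 cells were seeded at 3 × 10^5 cells/well, left overnight, then exposed to test compound for 48 h. Washed cells were stained with Annexin V-FITC for 15 min, then with PI for 5 min. Samples were analysed by flow cytometry. Data are mean ± SEM, n = 3.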

MP41 cells [3] = assay: Transwell migration assay, MP41; type: cell-based; settings: 3, 10, and 20 μmol/L; 48 h
Method in brief: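 MP41 cells were seeded at 1 × 10^4 cells/well in Transwell upper chambers, with RPMI-1640 plus 20% FBS in the lower chamber, and left overnight. Test compound was added for 48 h. Cells left in the upper chamber were removed, and cells on the lower side were stained with crystal violet for 0.5 h and counted by microscope at ×40.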

[4] = tested on: cleaved caspase-7, Bcl-2, and Mcl-1; assay: Western blot of apoptosis related proteins in UM cells; type: cell-based
Method in brief: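 Cells or xenograft tumour tissue were lysed in RIPA buffer with protease and phosphatase inhibitors. Lysates were cleared at 15,000 rpm, 4 °C for 15 min, and protein was quantified by BCA. Proteins were separated on 8%–12% SDS-PAGE, transferred to PVDF and blocked with 5% BSA. After primary and secondary antibodies, bands were detected by enhanced chemiluminescence.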

## CN1CCC[C@H]1CN1CCn2cc(-c3ccccc3)nc2[C@@H]1CC1CCCCC1 [GQ262]
92.1 cells
  92.1 cell migration: remarkably and dose-dependently inhibited
[1]
  CLint scaled at 1 μmol/L: 30.2 mL/min/kg
  half-life at 1 μmol/L: 57.5 min
Gαq/11
  Effect on AngII-induced BRET signals: dose-dependently inhibitory efficacy on BRET signals
MP41 cells [2]; 3 μmol/L
  Cell apoptosis: 11.5%
MP41 cells [2]; 10 μmol/L
  Cell apoptosis: 16.0%
MP41 cells [3]
  MP41 cell migration: remarkably and dose-dependently inhibited
[4]
  Bcl-2 and Mcl-1 levels: down-regulation
  Cleaved caspase-7 level: up-regulation
